Measurements taken from the EternaBench riboswitch data.

System: MS2 coat protein
Test: apparent Kd, MS2 coat protein; higher = weaker binding; RNA-MaP array; FMN 200 µM where present
Procedure, shortened: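 Stalled E. coli RNA polymerase transcribed each design on Illumina sequencing-chip clusters. The clusters were titrated with SNAP-549-labelled MS2 coat protein, starting at 0.7 or 1.5 nM and doubling up to 3 µM, first without ligand and then with constant ligand, in 100 mM Tris-HCl pH 7.5, 80 mM KCl, 4 mM MgCl2, BSA, DTT, yeast tRNA and Tween-20. Green signal was normalised to red-channel RNA signal and to the control-cluster median Fmax. The apparent Kd is the median of filtered binding-curve fits made for each cluster.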

[1] = designed as: OFF switch for flavin mononucleotide, no ligand
[2] = ligand present: flavin mononucleotide, designed as: OFF switch for flavin mononucleotide
[3] = designed as: ON switch for flavin mononucleotide, no ligand
[4] = ligand present: flavin mononucleotide, designed as: ON switch for flavin mononucleotide

Sequence | apparent Kd [1] [nM] | apparent Kd [2] [nM] | apparent Kd [3] [nM] | apparent Kd [4] [nM]
GUCCGAAGGGAGAAGGGCUAGGAGGUCCAGCUUAUGUGUGUUGCAACAUGAGGAUCACCCAUGUAGCAGGAUAUCCCUCGUACA | 44.5 | 333 |  | 
GUCCGGCGUGUAGGAUAUGGAUCCGAUUAGGAUCCAGAAGGACAUGAGGAUCACCCAUGUACAUGUAAACAGUCAUCACCGGAC | 6.4 | 7.41 |  | 
GUCCGGCGUGUAGGAUAUGGAUCCGAUUAGGAUCCAGAAGGACAUGAGGAUCACCCAUGUACAUGUAAACAGUCAUCACCGGAU | 7.5 | 23.5 |  | 
GUCCUACAUGAGGAUCACCCAUGUGAGGAUAUGGAUUCGCUGGCCGUAGCCAGUGGAUCCAGAAGGCGCGUGAU | 63.1 | 64.8 |  | 
GUCCUCGGCGAGGAUAUCGGGCGGGUUUUUGUUUGAGAAGGCGUGACAUGAGGAUCACCCAUGUGGCGCGUGGG | 41.6 | 59.3 |  | 
GUCCUUAACAAGGAUAUCGGGCGGGUUUUUGUUUGAGAAGGUGUGACAUGAGGAUCACCCAUGUGGCGCGUGGG | 355 | 383 |  | 
GUCGCUAGAGGAUAUACAAUGGUAUAUGAUCCUAGUGACAUACAUGAGGAUCACCCAUGUAGAAGGCUAGUAUU | 23.5 | 19 |  | 
GUCGGAAACGACAAAAGUAGCAUACGAGAAGGUUGAUCCAAGACAUGAGGAUCACCCAUGUAGAUAGAGGAUAUUGAAUGCUAC |  |  | 310 | 244
GUCGGAAACGACAAAAGUAGCAUAGGAGAAGGUUCAUUAAACAUGAGGAUCACCCAUGUAAUUGGGAAGGAUAUCCUAUGCUAC |  |  | 16.2 | 9.16
GUCGGAAACGACAAACGUAGCAUACGAGAAGGCUGAUCCACGACAUGAGGAUCACCCAUGUAUUUAGAGGAUAUUGGAUGCUAC |  |  | 126 | 20.3
GUCGUGUAAGGAUAUGCAUCGAGGUAGCGAAUGUUGCAGGUGUAGAAGGUACAUGAGGAUCACCCAUGUAAUGU | 22.2 | 30.1 |  | 
GUCUCGAUGUAAGGAUAUGCAGUGGAUAACACUGCAGAAGGUACAUGAGGAUCACCCAUGUAUAUGAAAGAUAAUAAACGAGAC | 14.4 | 19.8 |  | 
GUCUCGUCAGGAUAUGACGCUACAUUUUUUUUUUAGAAGAGUCAGAAGGGACAUGAGGAUCACCCAUGUGAUUC | 288 | 218 |  | 
GUCUUCCUAGGAUAUACAUGAGGAUCACCCAUGUACAGUUUCGUCUAAGGAUACUCGCGUAGAAGGAGGUGGAU | 21.9 | 42.7 |  | 
GUGAAGUAAGGAUAUACAUGAGGAUCACCCAUGUAAGGGAAGGUGAUGGGAGUAGAUAGUAGAAGGUACGAGGA | 120 | 81.9 |  | 
GUGACGAAUGUAGGAUAUGCUGAGGAAUACUCAGCAGAAGGACAUGAGGAUCACCCAUGUCAUCCUUAUAAUGAAUAACGUCAC | 13.8 | 18.3 |  | 
GUGACGAAUGUAGGAUAUGCUGAGGAUAACUCAGCAGAAGGACAUGAGGAUCACCCAUGUCAUCCUAAUAAUAAAUAACGUCAC | 14.8 | 18.8 |  | 
GUGCACAUUCGAGGAUAUCGGAGAGAGAUCCUUCGAGAAGGCGAUUCAUGCUGUAUUAUCCUGGACAUGAGGAUCACCCAUGUG |  |  | 199 | 127
GUGCAUUCGUAGAAGGGUGACAUGAGGAUCACCCAUGUGCGCUGAGCUCAAGAUGCACCAGCGCCACAGGAUAUACGAAGCACC |  |  | 54.3 | 84

Sequence | apparent Kd [1] [nM] | apparent Kd [2] [nM] | apparent Kd [3] [nM] | apparent Kd [4] [nM]
GUGCCUUGGGAGAAGGCCCAAUGUAAAGCAUAGGGAGGAUAUUCAUAUAAUAAAUAAACAUGAGGAUCACCCAUGUGGCACAAA |  |  | 831 | 48.5
GUGCCUUGGGAGAAGGCCGUAUGCAAAGCAUACGGAGGAUAUUCAUACCGGAAACGGACAUGAGGAUCACCCAUGUGGCACAAA |  |  | 1360 | 46.1
GUGCCUUGGGAGAAGGUUAUAUGCAAAGCAUUUAAAGGAUAUUCAUACCGGAAACGGACAUGAGGAUCACCCAUGUGGCACAAA |  |  | 1280 | 128
GUGCCUUGGGAGAAGGUUAUGUGCAAAGCAUUUAAAGGAUAUUCAUACCGGAAACGGACAUGAGGAUCACCCAUGUGGCACAAA |  |  | 621 | 150
GUGCGGAACCUAGGAUAUCCGGCAUGGACAGGUGGUAAGUCUCCCACAUGAGGAUCACCCAUGUAGGAGAAGGAGGAUCACGGA | 6.46 | 6.07 |  | 
GUGCGGUAGGAGAAGGACGGAGGGUUCUUUUCAUACAUGAGGAUCACCCAUGUAGGAUAUCCUACCUCACGCGGCCUACUACAG | 8.11 | 11.4 |  | 
GUGCGUGGCUAGGAUAUUGUGGAGUUUAGUCAGCGAGAAGGUGCCACAUGAGGAUCACCCAUGUGGUGUUGCUC | 19.8 | 21.7 |  | 
GUGCUCGUGUGAGGAUAUGCUUCCGUUUCGGCUGCAGAAGGUACUAUUAUACAUGAGGAUCACCCAUGUCUCUUUUCUUCGGUG |  |  | 33.1 | 33.7
GUGCUUAACUAGAAGGCCGAUAGCAAAGCUAUCGGAGGAUAUGGGUUCCGGAAACGGACAUGAGGAUCACCCAUGUGGCACAAA |  |  | 121 | 14.6
GUGGAUAGACGCCCACGUGAGACAUGAGGAUCACCCAUGUACAGAAGGUGGAGCGUUAAUGGUGCCAAGGAUAUGUACAUAAGG |  | 5.11 |  | 
GUGGCGACUGAGAAGGUACGCAUAAAAGAGAAGUAAGGAUAUCAGUCACAUGAGGAUCACCCAUGUGUUGGAAAGAUCCUUAAA | 10.4 | 37.9 |  | 
GUGGCUAGUGCAGGAUAUCGGCGCGUGUAGUGCCGAGAAGGGCACAUGAGGAUCACCCAUGUGAUCAAUCACUGCUAAGGCCGC | 5.19 | 5.37 |  | 
GUGGUACAUGAGGAUCACCCAUGUUAGGAUAUCGCGUGAGGUUUUGCUUCCGCGCGCGCGAGAAGGGACGUCUU | 28.3 | 23.9 |  | 
GUGGUCAGACAUGAGGAUCACCCAUGUGGAAUAAAUAACGUCAAGGAUAUACAAUAUAGGAUAUAGUAGAAGGUGAGAUUGGUG |  |  | 114 | 113
GUGGUCAGACAUGAGGAUCACCCAUGUGGAAUAAAUAAGGAAAAGGAUAUUCAAUAUAGGAUAUAGAAGAAGGUUUGGUUGGUG |  |  | 74.4 | 83.4
GUGGUCAGACAUGAGGAUCACCCAUGUGGAAUAAAUAAGGAGAAGGAUAUCGAAUAUAGGAUAUACGAGAAGGUCUGGUUGGUG |  |  | 77.3 | 83.1
GUGGUCAGACAUGAGGAUCACCCAUGUGGAAUAAAUAAGGAGAAGGAUAUGCAAUAUAGGAUAUAGUAGAAGGUCUGGUUGGUG |  |  | 83.5 | 97.2
GUGGUCAGACAUGAGGAUCACCCAUGUGGAAUAAAUAAGGAGAAGGAUAUUAAAUAUAGGAUAUAUAAGAAGGUCUGGUUGGUG |  |  | 86.8 | 95.8
GUGGUCAGACAUGAGGAUCACCCAUGUGGAAUAAAUAAGGAGAAGGAUAUUGAAUAUAGGAUAUACAAGAAGGUCUGGUUGGUG |  |  | 84.9 | 87

Sequence | apparent Kd [1] [nM] | apparent Kd [2] [nM] | apparent Kd [3] [nM] | apparent Kd [4] [nM]
GUGGUCAGACAUGAGGAUCACCCAUGUGGAAUAAAUAAGGGAGAGGAUAUAUAAUAUAGGAUAUAAUAGAAGGCUCGGUUGGUG |  |  | 82.5 | 111
GUGGUCUGACAUGAGGAUCACCCAUGUGGAAUAAAUACGGGUUAGGAUAUCUUGAGGAUCACCCAAGAGAAGGGAUGGAUGGUC |  |  | 100 | 106
GUGGUUCGCGAGAAGGGAGCUUAAGGACGCGGCUCAGGAUAUCGUACAUGAGGAUCACCCAUGUGCUGGCAUCUCCAGUGCGUG | 118 | 56.1 |  | 
GUGGUUGUCGUAGGAUAUGUAGGAUAUUCCUACAUGAGGAUCACCCAUGUUCGCAUGGAAGAAGGAUAGAAGGACGAUGACCAG |  |  | 76.7 | 388
GUGUACAGAGGAUAUACAUAAGCUAGGAAACUAGCAUCUUCACAUGAGGAUCACCCAUGUAGAAGGCUGUACAC | 19.8 | 78.5 |  | 
GUGUACAGAGGAUAUACAUGAGCUAGGAAACUAGCAACCUCACAUGAGGAUCACCCAUGUAGAAGGCUGUACAC | 32.7 | 25.8 |  | 
GUGUACAGAGGAUAUACAUGGGCAUGGAAACAUGCAUCUUCACAUGAGGAUCACCCAUGUAGAAGGCUGUACAC | 34.7 | 21.3 |  | 
GUGUACAUCGGAGGAUAUCAUGUAAAUACAUGAGGAUCACCCAUGUCGAUGGAGACAUCGGAGAUUGAGAAGGCCGAUGUACCG |  |  | 169 | 9.35
GUGUACGGAGGAUAUAUAUGGGCAGCAUACGCUGCAGCUUCACAUGAGGAUCACCCAUGUAGAAGGCUGUACAC | 25 | 200 |  | 
GUGUAGAUAGGAUAUGCUUUGAGCUUAUGAGAGUAUGCUCGACAUGAGGAUCACCCAUGUAGAAGGGUUUACAC |  | 52.5 |  | 
GUGUAGUCAGGAUAUACAUAGGAAGAGAAUAUAAUAUAAGUACAUGAGGAUCACCCAUGUAGAAGGGACAGUGU | 35.3 | 39.9 |  | 
GUGUAGUUAGGAUAUGCUGGAAUCUAGCGAAGCUAGGUUCCACAUGAGGAUCACCCAUGUAGAAGGGACUACAC |  | 73 |  | 
GUGUGAUUAAGAGGAUAUAUACAACAUGAGGAUCACCCAUGUACCCGUGUAGUAGAAGGUUUGUUUUUAUAUAAUAAUAUAAUU |  |  | 29.3 | 27.9
GUGUUGUCAGGAUAUCUUACAUAACAAUCGUUGUUACCAUUGGAGAAGGGACAUGAGGAUCACCCAUGUUAUCC | 24.1 | 26.3 |  | 
GUUACCGUAGGAUAUACAUGAGGAUCACCCAUGUACUCAGUCGAUGGAUAAGAGUACUGUAGAAGGGCGCCGGC | 140 | 150 |  | 
GUUAGUUAAGGAUAUACAGGGAGCCGCGGCGUCUCGCCGCAACAUGAGGAUCACCCAUGUAGAAGGUGGCCAUU | 150 | 119 |  | 
GUUAGUUAAGGAUAUACUGGGAGCUGCGGCGUCUCGCCGCAACAUGAGGAUCACCCAUGUAGAAGGUGACCGUU | 640 | 285 |  | 
GUUAUAAAGGUAGGAUAUUGUAUUAUAAUUAAAUAAGAAGGAUCUCACAUGAGGAUCACCCAUGUAAGAGGAUCACCCAUGUAU | 9.63 | 8.14 |  | 
